Data reported in PMC4969713 (Journal of Alzheimer's Disease, 2016).
pKi: −log10 of the molar value. Several values for one entry are separate records, joined by “and”; a condition that tells them apart may be missing. Equal values may be shown once. Where a name gives a salt, the structure may show the parent alone. Read-outs that look alike come from different tables or passages of the source.

How the values were obtained:
male adult SHK mice = assay: 14 days toxicity, mice; format: in vivo; details: 5 mg/kg PO daily
Method in brief: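 Mice randomly assigned to a vehicle group or a 5 mg/kg group.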

[1] = target: norpinephrine transporter (Homo sapiens, UniProt P23975); assay: Target panel binding, norpinephrine transporter
[2] = Stability in human blood plasma; format: in vitro ADME; details: 30-min incubation, room temperature
muscarinic M2 receptor = muscarinic M2 receptor (Homo sapiens, UniProt P08172); assay: Target panel binding, muscarinic M2
Pharmacokinetics in dogs = format: in vivo, dogs (Beagle); details: for Cmax / Tmax / half-life / AUC: Beagle, dog, blood
5-HT1A receptor = 5-HT1A receptor (Homo sapiens, UniProt P08908); assay: Radioligand binding competition, 5-HT1A
[3] = Brain/plasma/CSF distribution in Sprague Dawley rats; format: in vivo
[4] = test system: calcium channels of L type; assay: Target panel binding, calcium channel L type
[5] = Metabolism in human microsomes; format: in vitro ADME; details: for Remaining quantity: HLM
BALB/c mice = assay: Morris water maze, scopolamine-induced amnesia; format: in vivo; details: IP; AVN-101 0.2 mg/kg; Tacrine 3 mg/kg; donepezil 1 mg/kg; scopolamine 1.5 mg/kg
Method in brief: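 Scopolamine-induced amnesia model in male BALB/c mice. Read-out was time spent in the quadrant where the escape platform had been during the two preceding training days, reported as mean ± SE.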

Wistar rats = assay: 30 days toxicity, rats; format: in vivo; details: 0.5, 5 and 25 mg/kg PO daily
Method in brief: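 Wistar rats were randomised to vehicle, 0.5, 5 or 25 mg/kg, with 10 males and 10 females per group. Read-outs were body weight, plasma biochemistry markers, and macro- and microscopic observations.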

[6] = Pharmacokinetics in Rhesus monkeys; format: in vivo; details: for AUC / Cmax / k el / half-life: rhesus monkey, in vivo; for k el: Kel
5-HT2C receptor = target: T1, 5-HT2C receptor (Homo sapiens, UniProt P28335); details: Table 2; cited from earlier work
T1 sequence (P28335 33-458): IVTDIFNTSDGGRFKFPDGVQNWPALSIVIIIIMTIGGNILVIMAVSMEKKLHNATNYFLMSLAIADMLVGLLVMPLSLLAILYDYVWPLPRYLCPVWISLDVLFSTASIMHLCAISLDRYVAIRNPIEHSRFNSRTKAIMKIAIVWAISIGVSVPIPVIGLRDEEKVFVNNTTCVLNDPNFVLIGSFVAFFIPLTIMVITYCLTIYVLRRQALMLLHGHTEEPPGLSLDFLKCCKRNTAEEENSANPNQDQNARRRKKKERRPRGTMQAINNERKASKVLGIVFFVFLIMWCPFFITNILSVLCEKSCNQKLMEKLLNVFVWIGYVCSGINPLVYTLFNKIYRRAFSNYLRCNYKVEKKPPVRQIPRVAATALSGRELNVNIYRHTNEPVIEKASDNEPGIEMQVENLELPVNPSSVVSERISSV

[7] = Sprague Dawley, rat, CSF, iv, 2 mg/kg
[8] = Sprague Dawley, rat, brain, iv, 2 mg/kg
[9] = Sprague Dawley, rat, plasma, iv, 2 mg/kg
[10] = iv, 2 mg/kg, monkey 34887, IV 2 mg/kg
[11] = iv, 2 mg/kg, monkey 35188, IV 2 mg/kg
[12] = po, 10 mg/kg, Mean, PO 10 mg/kg
[13] = po, 10 mg/kg, monkey 34920, PO 10 mg/kg
[14] = po, 10 mg/kg, monkey 35189, PO 10 mg/kg

Chain of muscarinic M2 receptor (P08172 whole entry): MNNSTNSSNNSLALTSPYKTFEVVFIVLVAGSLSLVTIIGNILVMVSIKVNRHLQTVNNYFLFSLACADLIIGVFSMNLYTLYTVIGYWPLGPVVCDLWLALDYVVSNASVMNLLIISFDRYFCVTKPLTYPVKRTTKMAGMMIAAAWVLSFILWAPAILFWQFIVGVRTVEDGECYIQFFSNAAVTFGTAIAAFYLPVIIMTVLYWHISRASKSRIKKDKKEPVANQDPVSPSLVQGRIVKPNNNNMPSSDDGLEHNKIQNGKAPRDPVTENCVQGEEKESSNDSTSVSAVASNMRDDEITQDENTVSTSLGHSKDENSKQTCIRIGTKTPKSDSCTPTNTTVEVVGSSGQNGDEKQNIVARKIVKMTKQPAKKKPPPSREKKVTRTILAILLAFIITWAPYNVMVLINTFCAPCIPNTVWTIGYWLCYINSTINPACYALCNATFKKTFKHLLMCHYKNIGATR
Chain of 5-HT1A receptor (P08908 whole entry): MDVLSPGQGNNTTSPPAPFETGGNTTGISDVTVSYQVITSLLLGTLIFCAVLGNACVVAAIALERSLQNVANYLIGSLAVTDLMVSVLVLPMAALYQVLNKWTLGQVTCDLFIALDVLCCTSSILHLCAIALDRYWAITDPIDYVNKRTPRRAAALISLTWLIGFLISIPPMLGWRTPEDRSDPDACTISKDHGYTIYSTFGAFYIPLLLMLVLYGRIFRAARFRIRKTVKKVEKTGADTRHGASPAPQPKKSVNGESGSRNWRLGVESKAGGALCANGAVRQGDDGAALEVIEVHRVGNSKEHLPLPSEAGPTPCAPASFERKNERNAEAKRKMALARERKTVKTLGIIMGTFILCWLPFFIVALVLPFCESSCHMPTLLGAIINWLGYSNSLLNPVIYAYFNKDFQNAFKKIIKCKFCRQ
Chain of norpinephrine transporter (P23975 whole entry): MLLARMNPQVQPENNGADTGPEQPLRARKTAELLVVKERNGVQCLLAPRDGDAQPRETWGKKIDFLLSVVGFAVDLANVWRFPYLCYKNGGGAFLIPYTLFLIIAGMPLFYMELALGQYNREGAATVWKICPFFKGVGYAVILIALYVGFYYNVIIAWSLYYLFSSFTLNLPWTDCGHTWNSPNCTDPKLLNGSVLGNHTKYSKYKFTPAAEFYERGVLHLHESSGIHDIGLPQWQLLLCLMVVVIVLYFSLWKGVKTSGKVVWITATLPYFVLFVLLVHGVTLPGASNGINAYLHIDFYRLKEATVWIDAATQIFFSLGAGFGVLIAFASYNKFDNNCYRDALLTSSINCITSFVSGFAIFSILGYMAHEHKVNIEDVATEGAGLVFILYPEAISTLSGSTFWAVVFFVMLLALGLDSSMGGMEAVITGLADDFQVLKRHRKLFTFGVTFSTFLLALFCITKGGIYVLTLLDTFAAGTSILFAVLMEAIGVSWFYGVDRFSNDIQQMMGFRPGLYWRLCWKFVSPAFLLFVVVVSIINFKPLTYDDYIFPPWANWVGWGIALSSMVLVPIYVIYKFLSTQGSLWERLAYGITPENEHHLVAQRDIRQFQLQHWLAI

Cc1ccc2c(c1)c1c(n2CCc2ccccc2)CCN(C)C1 [AVN-101, 2,8-dimethyl-5-penethyl-2,3,4,5-tetra-hydro-1h-pyrido[[4,3-B]]indole hydrochloride]
signs of toxicity (male adult SHK mice): No signs of toxicity
binding [1]: does not bind
residual amount of original compound [2]: 68%
binding (muscarinic M2 receptor): does not bind
Fabs (Pharmacokinetics in dogs; AVN-101 PO 10 mg/kg vs IV 2 mg/kg): 4.6%
Cmax (Pharmacokinetics in dogs; iv, 1 mg/kg): 13.7 ng/mL
Tmax (Pharmacokinetics in dogs; iv, 1 mg/kg): 0.0167 h
half-life (Pharmacokinetics in dogs; iv, 1 mg/kg): 0.348 h
AUC (Pharmacokinetics in dogs; iv, 2 mg/kg): 498 ng·h/mL
Cmax (Pharmacokinetics in dogs; iv, 2 mg/kg): 3740 ng/mL
Tmax (Pharmacokinetics in dogs; iv, 2 mg/kg): 0.0167 h
half-life (Pharmacokinetics in dogs; iv, 2 mg/kg): 0.497 h
AUC (Pharmacokinetics in dogs; po, 5 mg/kg): 31.6 ng·h/mL
Cmax (Pharmacokinetics in dogs; po, 5 mg/kg): 9.1 ng/mL
Tmax (Pharmacokinetics in dogs; po, 5 mg/kg): 4 h
AUC (Pharmacokinetics in dogs; po, 10 mg/kg): 114 ng·h/mL
Cmax (Pharmacokinetics in dogs; po, 10 mg/kg): 23 ng/mL
Tmax (Pharmacokinetics in dogs; po, 10 mg/kg): 1 h
half-life (Pharmacokinetics in dogs; po, 10 mg/kg): 6.1 h
pKi (5-HT1A receptor): < 7.52
binding to blood cells ([3]; IV 2 mg/kg, 5 min after injection): low binding capacity
Vss_obs ([3]; Plasma, IV 2 mg/kg): 11.6136 L/kg
AUC(0-inf) [3, 7]: 31.7 ng·h/mL
AUC(0-t) [3, 7]: 25.3 ng·h/mL
Cmax [3, 7]: 11 ng/mL
half-life [3, 7]: 1.62 h
k el [3, 7]: 0.000118 s⁻¹
AUC(0-inf) [3, 8]: 8960 ng·h/mL
AUC(0-t) [3, 8]: 8000 ng·h/mL
Cmax [3, 8]: 4660 ng/mL
Tmax [3, 8]: 4.8 min
half-life [3, 8]: 1.26 h
k el [3, 8]: 0.000153 s⁻¹
AUC(0-inf) [3, 9]: 522 ng·h/mL
AUC(0-t) [3, 9]: 376 ng·h/mL
C0 [3, 9]: 308 ng/mL
Cmax [3, 9]: 274 ng/mL
Tmax [3, 9]: 4.98 min
Vd [3, 9]: 13.2 L/kg
clearance [3, 9]: 63.9 mL/min/kg
half-life [3, 9]: 2.39 h
k el [3, 9]: 8e-05 s⁻¹
binding [4]: does not bind
k el ([5]; 1μM): 0.335
original AVN-101 consumed ([5]; 2μM, 30-min incubation): 57%
Remaining quantity ([5]; AVN-101 1 μM, 7.9 min): 3.0%
Remaining quantity ([5]; AVN-101 1 μM, 30 min): 2%
Remaining quantity ([5]; AVN-101 2 μM, 7.9 min): 40.0%
Remaining quantity ([5]; AVN-101 2 μM, 30 min): 43%
half-life at 1 µM ([5]; human, liver microsomes): 2.07 min
microsomal CLint at 1 µM ([5]; human, liver microsomes): 335 µL/min/mg
effect on scopolamine-induced amnesia (time in platform quadrant) (BALB/c mice): effectively reversed
signs of toxicity (Wistar rats): No signs of toxicity
Fabs ([6]; PO 10 mg/kg vs IV 2 mg/kg, mean): 15.3%
AUC ([6]; iv, 2 mg/kg, AUC0 ⟶t, Mean, IV 2 mg/kg): 426 ng·h/mL
AUC ([6]; iv, 2 mg/kg, AUC0 ⟶t, monkey 34887, IV 2 mg/kg): 356 ng·h/mL
AUC ([6]; iv, 2 mg/kg, AUC0 ⟶t, monkey 35188, IV 2 mg/kg): 496 ng·h/mL
AUC ([6]; iv, 2 mg/kg, AUC0 ⟶∞, Mean, IV 2 mg/kg): 792 ng·h/mL
AUC ([6]; iv, 2 mg/kg, AUC0 ⟶∞, monkey 34887, IV 2 mg/kg): 388 ng·h/mL
AUC ([6]; iv, 2 mg/kg, AUC0 ⟶∞, monkey 35188, IV 2 mg/kg): 1200 ng·h/mL
Cmax ([6]; iv, 2 mg/kg, Mean, IV 2 mg/kg): 324 ng/mL
Cmax [6, 10]: 304 ng/mL
Cmax [6, 11]: 345 ng/mL
k el ([6]; iv, 2 mg/kg, Mean, IV 2 mg/kg): 0.000208 s⁻¹
k el [6, 10]: 0.000347 s⁻¹
k el [6, 11]: 7.17e-05 s⁻¹
half-life ([6]; iv, 2 mg/kg, T1/2, Mean, IV 2 mg/kg): 1.63 h
half-life ([6]; iv, 2 mg/kg, T1/2, monkey 34887, IV 2 mg/kg): 0.55 h
half-life ([6]; iv, 2 mg/kg, T1/2, monkey 35188, IV 2 mg/kg): 2.7 h
AUC ([6]; po, 10 mg/kg, AUC0 ⟶t, Mean, PO 10 mg/kg): 360 ng·h/mL
AUC ([6]; po, 10 mg/kg, AUC0 ⟶t, monkey 34920, PO 10 mg/kg): 321 ng·h/mL
AUC ([6]; po, 10 mg/kg, AUC0 ⟶t, monkey 35189, PO 10 mg/kg): 398 ng·h/mL
AUC ([6]; po, 10 mg/kg, AUC0 ⟶∞, Mean, PO 10 mg/kg): 606 ng·h/mL
AUC ([6]; po, 10 mg/kg, AUC0 ⟶∞, monkey 34920, PO 10 mg/kg): 637 ng·h/mL
AUC ([6]; po, 10 mg/kg, AUC0 ⟶∞, monkey 35189, PO 10 mg/kg): 575 ng·h/mL
Cmax [6, 12]: 66 ng/mL
Cmax [6, 13]: 53 ng/mL
Cmax [6, 14]: 79 ng/mL
k el [6, 12]: 3.67e-05 s⁻¹
k el [6, 13]: 2.67e-05 s⁻¹
k el [6, 14]: 4.5e-05 s⁻¹
half-life ([6]; po, 10 mg/kg, T1/2, Mean, PO 10 mg/kg): 5.77 h
half-life ([6]; po, 10 mg/kg, T1/2, monkey 34920, PO 10 mg/kg): 7.3 h
half-life ([6]; po, 10 mg/kg, T1/2, monkey 35189, PO 10 mg/kg): 4.25 h
pKi (5-HT2C receptor): 8.93
Blood plasma concentration (Dogs (beagles); 0.05 mg/kg IV infusion): 140 nM and 140 ± 20 nM
femoral SBP, down (Dogs (beagles); 0.5 mg/kg): 13%
Blood plasma concentration (Dogs (beagles); 0.5 mg/kg IV infusion): 990 nM and 990 ± 40 nM
femoral SBP, down (Dogs (beagles); 0.5 mg/kg, p < 0.05): 17 mm Hg
femoral SBP, down (Dogs (beagles); 2 mg/kg): 16%
Blood plasma concentration (Dogs (beagles); 2 mg/kg IV infusion): 3280 nM and 3280 ± 300 nM
shortening of QT (Dogs (beagles); 2.0 mg/kg, at 30 min): 15%
shortening of QTcV (Dogs (beagles); 2.0 mg/kg, at 30 min): 8%
femoral SBP, down (Dogs (beagles); 2 mg/kg, p < 0.05): 21 mm Hg
HR, up (Dogs (beagles); 10 mg/kg): 164%
aortic DBP, down (Dogs (beagles); 10 mg/kg): 13%
femoral BF, up (Dogs (beagles); 10 mg/kg): 27%
femoral DBP, down (Dogs (beagles); 10 mg/kg): 17%
femoral SBP, down (Dogs (beagles); 10 mg/kg): 11%
left ventricular DBP, down (Dogs (beagles); 10 mg/kg): 40%
reduction in QT (Dogs (beagles); 10.0 mg/kg): 30%
reduction in QTcV (Dogs (beagles); 10.0 mg/kg): 13%
Blood plasma concentration (Dogs (beagles); 10 mg/kg IV infusion): 11100 nM and 11100 ± 2150 nM
HR, up (Dogs (beagles); 10 mg/kg, p < 0.001): 118 bpm
aortic DBP, down (Dogs (beagles); 10 mg/kg, p < 0.05): 9 mmHg
femoral BF, up (Dogs (beagles); 10 mg/kg, p < 0.05): 35 mL/min
femoral DBP, down (Dogs (beagles); 10 mg/kg, p < 0.05): 12 mm Hg
left ventricular DBP, down (Dogs (beagles); 10 mg/kg, p < 0.05): 2 mmHg
femoral SBP, down (Dogs (beagles); 10 mg/kg, p > 0.05): 15 mm Hg
